As a reminder, the Inhibition is the share of the control response that was lost under treatment. Lower therefore signals little suppression.

This is an account of results in ChEMBL document CHEMBL1122186, “Synthesis and spasmolytic activities of 2-(1,2-benzisoxazol-3-yl)-3-[[omega-(dialkylamino)alkoxy]phenyl]acrylonitriles” (1982).

What all share (assay type): functional
The species named for experiment [1] is Mus musculus.
Experiment [2] is filed under the species Cavia porcellus. Briefly: (§1) Inhibitory effect on the response of isolated ileum to acetylcholine (anti-ACh activity) in guinea pig was determined. The gist of the method: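 Ileum contraction to acetylcholine (1.1 × 10^-4 mM), with compound added 2 min before the agonist. Three concentrations per compound, percent inhibition averaged over four experiments. ID50 is derived graphically.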

The subject of experiment [3] is Mus musculus. The experiment in a line: Percent inhibition of the charcoal meal transfer in mice(100 mg/kg) was determined. The procedure, abridged:
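Male ddN mice (20–25 g) are fasted 18 h and dosed orally. Charcoal meal (5% charcoal in 10% tragacanth) is given orally 20 min later, and mice are killed after 30 min. Charcoal travel is expressed as % of small-intestine length (pylorus to caecum). The group mean (n=7) is compared with the vehicle group (n=7) as percent change.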

The species named for experiment [4] is Cavia porcellus. The experiment is described as §1. The procedure, abridged: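 Isolated ileum contracted with acetylcholine (1.1 × 10^-4 mM). Test compound added 2 min before the agonist. Each compound was tested at three concentrations, with percent inhibition of the contraction as the mean of four experiments. ID50, the concentration giving 50% inhibition, was read off by the usual graphic method.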
This is another data set of the same source.

With `Cl.N#C/C(=C\c1ccccc1OCCN1CCOCC1)c1noc2ccc(O)cc12`, the Inhibition in the experiment filed under Mus musculus [1] was found to be 4%.

In the experiment listed under Cavia porcellus [2], `COc1ccc2onc(/C(C#N)=C/c3ccccc3OCCN3CCOCC3)c2c1.Cl` showed an ID50 of 32 µM. Also, the Inhibition in the experiment listed under Mus musculus [1] is reported as 48%.

In turn, `CCCC[N+]1(C)[C@@H]2C[C@@H](OC(=O)[C@H](CO)c3ccccc3)C[C@H]1[C@@H]1O[C@@H]12.[Br-]` (stereo not given in full) [BUTYLSCOPOLAMINE BROMIDE] displayed an ID50 in the experiment listed under Cavia porcellus [2] of 0.075 µM. The Inhibition in the experiment listed under Mus musculus [1] is given as 19%.

In turn, `Cl.N#C/C(=C\c1ccccc1OCCN1CCCCC1)c1noc2ccc(Cl)cc12.O` had an Inhibition in the experiment listed under Mus musculus [1] of 37%.

For the compound `CN1[C@@H]2CC[C@H]1C[C@@H](OC(=O)C(CO)c1ccccc1)C2.O=S(=O)(O)O` (stereo not given in full) [ATROPINE SULFATE], the ID50 in the experiment listed under Cavia porcellus [2] was found to be 0.0072 µM. The compound also displayed an Inhibition in the experiment filed under Mus musculus [1] of 27%.

As to `Cl.N#C/C(=C\c1ccccc1OCCCCN1CCOCC1)c1noc2ccccc12`, the Inhibition in the experiment listed under Mus musculus [1] is 22%.

In the experiment filed under Mus musculus [1], `Br.N#C/C(=C\c1ccccc1OCCN1CCCCCC1)c1noc2ccccc12` registered an Inhibition of 27%.

Take `Cl.N#C/C(=C\c1ccccc1OCCCN1CCCCCC1)c1noc2ccccc12`: the Inhibition in the experiment filed under Mus musculus [1] came out at 21%.

In the experiment listed under Mus musculus [1], `Cl.N#C/C(=C\c1ccccc1OCCN1CCOCC1)c1noc2ccc(Cl)cc12.O` registered an Inhibition of 11%.

Compound `Cl.N#C/C(=C\c1ccccc1OCCN1CCOCC1)c1noc2ccccc12.O` displayed an ID50 in the experiment filed under Cavia porcellus [2] of 22 µM. The Inhibition in the experiment filed under Mus musculus [1] stood at 55%.

As for `Cl.N#C/C(=C\c1ccccc1OCCN1CCCC1)c1noc2ccc(Cl)cc12`, in the experiment filed under Mus musculus [1], the Inhibition was 19%.

For `Cl.N#C/C(=C\c1ccccc1OCCN1CCCCC1)c1noc2ccccc12.O`, in the experiment listed under Cavia porcellus [2], the ID50 came out at 8.7 µM. Besides, in the experiment filed under Mus musculus [1], the Inhibition was found to be 45%.

The compound `Cl.N#C/C(=C\c1cccc(OCCN2CCOCC2)c1)c1noc2ccccc12` gave an Inhibition in the experiment listed under Mus musculus [1] of 32%.

The compound `CCN(CC)CCOc1ccccc1/C=C(\C#N)c1noc2ccc(O)cc12.Cl` registered an Inhibition in the experiment filed under Mus musculus [1] of 14%.

`CCN(CC)CCOc1ccccc1/C=C(\C#N)c1noc2ccccc12.Cl`: in the experiment filed under Mus musculus [1], the Inhibition stood at 20%.

`Cl.N#C/C(=C\c1ccccc1OCCN1CCCCC1)c1noc2ccc(O)cc12` came in with an Inhibition in the experiment filed under Mus musculus [1] of 39%.

In the experiment listed under Mus musculus [1], `COc1ccc(Cc2nccc3cc(OC)c(OC)cc23)cc1OC.Cl` [PAPAVERINE HYDROCHLORIDE] displayed an Inhibition of 1%.

For `Cl.N#C/C(=C\c1ccccc1OCCN1CCCC1)c1noc2ccccc12`, in the experiment filed under Mus musculus [1], the Inhibition was determined as 22%.

In turn, `CN(C)CCOc1ccccc1/C=C(\C#N)c1noc2ccccc12.Cl.O` gave an ID50 in the experiment listed under Cavia porcellus [2] of 16 µM. In the experiment listed under Mus musculus [1], this compound displayed an Inhibition of 37%.

`C[N+]1(CCOc2ccccc2/C=C(\C#N)c2noc3ccccc23)CCOCC1.[I-]` showed an Inhibition in the experiment filed under Mus musculus [1] of 12%.

In turn, `CN(C)CCCOc1ccccc1/C=C(\C#N)c1noc2ccccc12.Cl` yielded an Inhibition in the experiment filed under Mus musculus [1] of 9%.

`CN(C)CCOc1ccccc1/C=C(\C#N)c1noc2ccc(Cl)cc12.Cl` registered an Inhibition in the experiment filed under Mus musculus [1] of 11%.

Turning to `COc1ccc2onc(/C(C#N)=C/c3ccccc3OCCN3CCCCC3)c2c1.Cl.O`, the ID50 in the experiment filed under Cavia porcellus [2] stood at 25 µM. In the experiment with Mus musculus [3], this compound had an Inhibition of 51%.

`Cl.N#C/C(=C\c1ccccc1OCCCN1CCOCC1)c1noc2ccccc12`: the Inhibition in the experiment listed under Mus musculus [1] is 46%.

In the experiment filed under Cavia porcellus [4], `CN1CC[C@]23c4c5ccc(O)c4O[C@H]2[C@@H](O)C=C[C@H]3[C@H]1C5.Cl` [MORPHINE HYDROCHLORIDE] yielded an ID50 of 5.3 µM. In the experiment listed under Mus musculus [1], this compound gave an Inhibition of 64%.

Compound `COc1ccc2onc(/C(C#N)=C/c3ccccc3OCCN3CCCC3)c2c1.Cl.O` displayed an Inhibition in the experiment filed under Mus musculus [1] of 33%.

With `Cl.N#C/C(=C\c1ccc(OCCCN2CCCCC2)cc1)c1noc2ccccc12.O`, the Inhibition in the experiment filed under Mus musculus [1] came to 19%.
